Data taken from publication PMC5111764 (Journal of Clinical Pharmacology, 2016).
Where two headings read alike, the source gives them in different places.

What was measured:
plasma DPP-4 activity [1] = molecular target: T1, plasma DPP-4 activity (Homo sapiens, UniProt P27487); test: Study 1: inhibition of plasma DPP-4 activity after single doses; type: in vivo
Procedure, shortened: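 Healthy subjects got single oral doses of 0.5–400 mg or placebo. Blood went into EDTA tubes and was spun at 1700g for 10 min at 4°C, then stored at –20°C or below. Plasma was incubated with glycyl-prolyl-paranitroanilide, and absorbance increase at 390 nm was read from 4 to 14 min (LOQ 0.6 mOD/min). Inhibition is the % change from the period-1 predose baseline. The 168-h values came from a linear mixed-effects model (treatment fixed, subject random).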

[2] = type: in vivo; conditions: male, human, plasma, po
Procedure, shortened: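 In an alternating-panel design (panels A and B), each panel had 6 active and 2 placebo subjects. Single oral doses of 0.5–400 mg were given after an overnight fast, with at least 2 weeks of washout. Blood went into K2EDTA and was spun at 1000–1300g, 4–10°C, for 10 min, then stored at –20°C. Plasma was extracted liquid-liquid with a stable-isotope internal standard and assayed by LC/MS/MS with turbo ionspray (range 1.0–1000 ng/mL). Parameters came from individual concentration-time curves at actual sampling times.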

active GLP-1 = test: Study 2: weighted average augmentation; type: in vivo, human; conditions: healthy subjects (abstract)
Procedure, shortened: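 Once-weekly oral dosing ran days 1, 8 and 15 against placebo. On day 15, standard meals were given at 4 and 10 h post-dose, with the 4-h sample drawn before the meal. Plasma active GLP-1 (7-36 and 7-37 amides) was measured by electrochemiluminescent immunoassay. Capture was with an antibody to amino acid 7, and detection with antibodies to the C-terminal residues 36/37. WAA was taken through 2 h after each meal and analysed by ANOVA versus placebo.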

[3] = ref unpublished data; cited from earlier work
[4] = rats and dogs; cited from earlier work
plasma DPP-4 activity [5] = molecular target: T1, plasma DPP-4 activity; test: PK/PD Emax model of DPP-4 inhibition vs omarigliptin plasma concentration; type: in vivo
[6] = Safety and tolerability in healthy subjects; type: in vivo, human; conditions: single and multiple doses
Procedure, shortened: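 Healthy adults got single rising oral doses or 3 once-weekly oral doses, versus placebo. Physical exams, vital signs and 12-lead ECGs (QTc, PR) were done before dosing, after dosing and at the poststudy visit. So were labs (hematology, serum chemistry including transaminases, urinalysis). Glucometer readings were taken often over 24 h after each single dose or the last multiple dose. Adverse experiences were graded for intensity, duration, seriousness, outcome and drug relation.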

[7] = type: in vivo, human; conditions: for fe, fraction of dose excreted in urine: Day 15, 168-hour collection; for half-life / CL renal: male, human, oral; for half-life: plasma; for CL renal: urine and plasma
Procedure, shortened: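 Serial panels got 10, 25, 50 or 100 mg orally once weekly on days 1, 8 and 15, with 6 active and 2 placebo per panel. Plasma was assayed by LC/MS/MS (LLOQ 1.0 ng/mL). Urine was fortified with 0.2% Tween 20, protein-precipitated and assayed by LC/MS/MS (range 40.0–40,000 ng/mL). Ae is the sum of concentration × volume per interval, fe is Ae/dose and CLr is Ae/AUC. Accumulation is the day 15/day 1 GMR with 90% CI from a log-transformed mixed-effects model.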

[8] = ref unpublished data; cited from earlier work; remark: listed apart in the source
[9] = PK/QTc relationship: linear mixed-effects model of QTcF vs plasma concentration; type: in vivo, human; conditions: Cmax of 10 μM
Procedure, shortened: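 In study 1, single rising oral doses ran from 0.5 to 400 mg under fasting. ECGs came from 5-lead cardiac telemetry and 12-lead recordings, paired with PK sampling. The averaged triplicate QTcF at each time point (dependent) was matched to plasma drug concentration (independent). These were fitted by a linear mixed-effects model with slope and intercept, and the slope was tested against zero. Prolongation was predicted from the fitted slope.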

[10] = Study 1 panel C: effect of a high-fat breakfast on single-dose pharmacokinetics; type: in vivo, human; conditions: single dose 10 mg
Procedure, shortened: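 Panel C had 8 subjects, 6 on 10 mg test compound and 2 on placebo, in a 2-period fixed sequence. Dosing was fasted in period 1 and after a standard high-fat breakfast (55.6 g fat, 55 g carbohydrate, 31.1 g protein) in period 2. Washout was at least 2 weeks. Plasma was assayed by LC/MS/MS (LLOQ 1.0 ng/mL). Log-transformed parameters were compared fed/fasted as GMR with 90% CI.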

plasma DPP-4 activity [11] = conditions: lean mice, 0.3 mg/kg dose; cited from earlier work

T1 sequence (P27487 39-766): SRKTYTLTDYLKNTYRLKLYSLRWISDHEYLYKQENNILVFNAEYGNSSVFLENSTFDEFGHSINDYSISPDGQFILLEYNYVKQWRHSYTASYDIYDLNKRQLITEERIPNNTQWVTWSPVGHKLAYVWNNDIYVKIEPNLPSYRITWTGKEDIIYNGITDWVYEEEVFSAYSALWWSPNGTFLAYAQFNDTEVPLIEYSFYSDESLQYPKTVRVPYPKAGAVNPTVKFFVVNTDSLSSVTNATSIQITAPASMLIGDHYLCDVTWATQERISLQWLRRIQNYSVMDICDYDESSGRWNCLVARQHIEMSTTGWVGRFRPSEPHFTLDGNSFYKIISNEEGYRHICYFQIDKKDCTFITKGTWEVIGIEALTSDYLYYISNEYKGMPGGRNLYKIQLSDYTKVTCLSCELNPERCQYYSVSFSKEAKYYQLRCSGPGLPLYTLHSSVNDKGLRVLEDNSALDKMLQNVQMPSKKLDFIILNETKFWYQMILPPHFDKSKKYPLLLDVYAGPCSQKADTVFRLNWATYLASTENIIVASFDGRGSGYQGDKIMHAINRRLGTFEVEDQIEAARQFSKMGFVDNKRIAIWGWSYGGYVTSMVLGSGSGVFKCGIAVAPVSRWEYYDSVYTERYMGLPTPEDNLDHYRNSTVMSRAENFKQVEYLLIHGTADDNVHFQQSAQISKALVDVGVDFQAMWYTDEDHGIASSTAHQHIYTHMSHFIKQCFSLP

**Q.** With `CS(=O)(=O)n1cc2c(n1)CN([C@H]1CO[C@H](c3cc(F)ccc3F)[C@@H](N)C1)C2` [omarigliptin] as the compound, how does the “percentage inhibition of DPP-4 activity 168 hours postdose (point estimate)” value (plasma DPP-4 activity [1]; single dose 0.5 mg) read?
**A.** 32.2%

**Q.** And the “percentage inhibition of DPP-4 activity 168 hours postdose (point estimate)” value (plasma DPP-4 activity [1]; single dose 400 mg)?
**A.** 96.7%

**Q.** What about the Tmax [2] of the same compound?
**A.** 0.75 to 4 h

**Q.** And the Cmax ([2]; 0.5 mg)?
**A.** 6.5 nM

**Q.** What about the Tmax ([2]; 0.5 mg) of the same compound?
**A.** 0.75 h

**Q.** And the AUC(0-inf) ([2]; 1.5 mg)?
**A.** 1.7 µM·h

**Q.** What about the Cmax ([2]; 1.5 mg) of the same compound?
**A.** 20.7 nM

**Q.** And the Tmax ([2]; 1.5 mg)?
**A.** 1 h

**Q.** What about the AUC(0-inf) ([2]; 5 mg) of the same compound?
**A.** 5.3 µM·h

**Q.** What about the Cmax ([2]; 5 mg) of the same compound?
**A.** 88.2 nM

**Q.** And the Tmax ([2]; 5 mg)?
**A.** 2 h

**Q.** And the AUC(0-inf) ([2]; 12.5 mg)?
**A.** 12 µM·h

**Q.** What about the Cmax ([2]; 12.5 mg) of the same compound?
**A.** 219 nM

**Q.** And the Tmax ([2]; 12.5 mg)?
**A.** 4 h

**Q.** What about the AUC(0-inf) ([2]; 25 mg) of the same compound?
**A.** 22.5 µM·h

**Q.** What about the Cmax ([2]; 25 mg) of the same compound?
**A.** 484 nM

**Q.** And the Tmax ([2]; 25 mg)?
**A.** 0.75 h

**Q.** And the AUC(0-inf) ([2]; 50 mg)?
**A.** 41.6 µM·h

**Q.** And the Cmax ([2]; 50 mg)?
**A.** 904 nM

**Q.** And the Tmax ([2]; 50 mg)?
**A.** 1.5 h

**Q.** And the AUC(0-inf) ([2]; 100 mg)?
**A.** 86.9 µM·h

**Q.** And the Cmax ([2]; 100 mg)?
**A.** 2210 nM

**Q.** What about the Tmax ([2]; 100 mg) of the same compound?
**A.** 0.75 h

**Q.** And the AUC(0-inf) ([2]; 200 mg)?
**A.** 162 µM·h

**Q.** And the Cmax ([2]; 200 mg)?
**A.** 3850 nM

**Q.** What about the Tmax ([2]; 200 mg) of the same compound?
**A.** 1.5 h

**Q.** And the AUC(0-inf) ([2]; 400 mg)?
**A.** 335 µM·h

**Q.** And the Cmax ([2]; 400 mg)?
**A.** 9290 nM

**Q.** And the Tmax ([2]; 400 mg)?
**A.** 1 h

**Q.** And the “increase in weighted average postprandial active GLP-1” value (active GLP-1)?
**A.** ~2 fold

**Q.** What about the solubility [3] of the same compound?
**A.** high

**Q.** And the bioavailability [4]?
**A.** nearly complete

**Q.** And the “Hill slope γ” value (plasma DPP-4 activity [5]; Emax model, single doses, SE 0.03)?
**A.** 1.1

**Q.** What about the Emax (plasma DPP-4 activity [5]; read-out: Emax, maximum inhibition of plasma DPP-4 activity) of the same compound?
**A.** 96.8%

**Q.** What about the tolerability ([6]; healthy adults) of the same compound?
**A.** generally well tolerated

**Q.** And the “clinical or laboratory adverse experiences of hypoglycemia” value [6]?
**A.** no reports

**Q.** What about the “serious clinical or laboratory adverse experiences or discontinuation because of a clinical adverse experience” value [6] of the same compound?
**A.** No subject

**Q.** What about the “fe, fraction of dose excreted in urine” value ([7]; 10 mg once weekly) of the same compound?
**A.** 70.1 (14.1) %

**Q.** And the “fe, fraction of dose excreted in urine” value ([7]; 25 mg once weekly)?
**A.** 57.5 (15.7) %

**Q.** What about the “fe, fraction of dose excreted in urine” value ([7]; 50 mg once weekly) of the same compound?
**A.** 73.6 (4.3) %

**Q.** And the “fe, fraction of dose excreted in urine” value ([7]; 100 mg once weekly)?
**A.** 72.2 (7.7) %

**Q.** What about the “steady state achieved following the second dosing” value ([7]; all treatments 10 to 100 mg once weekly) of the same compound?
**A.** more than 80%

**Q.** What about the half-life ([7]; 10 mg) of the same compound?
**A.** 83.2 h

**Q.** And the half-life ([7]; 25 mg)?
**A.** 66.7 h

**Q.** What about the half-life ([7]; 50 mg) of the same compound?
**A.** 48.3 h

**Q.** And the half-life ([7]; 100 mg)?
**A.** 41.7 h

**Q.** What about the CL renal [7] of the same compound?
**A.** 26.7 to 35 mL/min

**Q.** What about the CL renal ([7]; 10 mg) of the same compound?
**A.** 33.3 mL/min

**Q.** And the CL renal ([7]; 25 mg)?
**A.** 26.7 mL/min

**Q.** What about the CL renal ([7]; 50 mg) of the same compound?
**A.** 31.7 mL/min

**Q.** And the CL renal ([7]; 100 mg)?
**A.** 35 mL/min

**Q.** And the permeability [8]?
**A.** high

**Q.** What about the “margin to the clinical dose of 25 mg” value [9] of the same compound?
**A.** ~20 fold

**Q.** What about the “difference in overall absorption in the presence and absence of a high-fat breakfast” value [10] of the same compound?
**A.** No difference

**Q.** What about the “inhibition of plasma DPP-4 activity” value (plasma DPP-4 activity [11]) of the same compound?
**A.** ~85%
